DENV2 CPE rescue: inhibitors of DENV2 cytopathic effect, primary screen, cell-based, plate reader, single concentration | actives 1.7% (n = 350,000) | CPE inhibition, % at 9.99 µM | DENV2-infected cells, cytopathic effect rescue; in the data active = CPE inhibition above about 20%, passing the limit was not always enough; inconclusive = no clear call, values can overlap the other calls; tested in BHK-21 cells
SIRT5 block: SIRT5 desuccinylase inhibitors, primary screen, biochemical, fluorescence imaging, single point, set 5; Purified SirT5, succinyl-peptide AMC, trypsin-coupled fluorescence; AID 652115, 2013; inhibition, % at 15 µM; NAD-dependent protein deacylase sirtuin-5, mitochondrial (Homo sapiens), Q9NXA8; actives 1.1% (n = 330,000); in the data active = inhibition above about 15%; inconclusive = no clear call, values can overlap the other calls
Target sequence (Q9NXA8 whole entry, looked up): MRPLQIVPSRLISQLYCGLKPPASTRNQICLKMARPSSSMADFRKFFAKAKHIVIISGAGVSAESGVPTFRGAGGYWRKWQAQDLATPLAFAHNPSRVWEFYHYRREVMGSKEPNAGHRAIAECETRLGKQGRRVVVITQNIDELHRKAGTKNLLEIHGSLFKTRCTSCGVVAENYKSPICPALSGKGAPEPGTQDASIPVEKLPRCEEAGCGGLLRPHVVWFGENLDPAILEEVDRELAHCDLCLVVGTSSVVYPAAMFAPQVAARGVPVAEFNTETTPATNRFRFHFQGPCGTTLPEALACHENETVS
E-sel inducer: E-selectin induction in HUVECs, primary screen, imaging, HUVEC, immunofluorescence imaging, single point; AID 686992, 2013; normalized: neutral wells 0, TNF-alpha wells 100; P16581; actives 0.37% (n = 260,000); activation, % at 7.58 µM;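 active = mean E-selectin-positive cell signal at least 10% of the positive control, reached in at least 60% of replicates, without over 20% cell loss; inconclusive = no rule given, readout overlaps actives, possibly toxicity-flagged; inactive = the rest, including those meeting only one limit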
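Read-out: % PE-positive cells | Test system: HUVEC | Doses: One compound dose added by pin transfer | Buffer or medium: EGM-2 over gelatin coat | Signal: Immunofluorescence imaging | Benchmarks: TNF-alpha, DMSO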
Each line names hits and unclear results; the compound was inactive in the other large screens. Sampled rows, rich in hits. Any-hit rate of the full collection: about 2.9%.

Cc1nc2sc(C(=O)OC(C)C)c(N)c2c(C)c1C	none
CS(=O)(=O)Nc1ccc2c(c1)[C@H]1C[C@H](CC(=O)NCc3ccccc3)O[C@H](CO)[C@H]1O2	SIRT5 block 16.1
CCOC(=O)C1(C)CCCCCN1C(=O)c1ccc(OC)cc1 (centres undefined)	none
CCCN1CCC(NC(=O)CC2C(=O)NCCN2Cc2cccc(OC)c2)CC1 (centres undefined)	DENV2 CPE rescue 85
CCOc1ccc(N2C(=O)C3ON(c4ccccc4)C(c4ccco4)C3C2=O)cc1 (centres undefined)	none (no result: E-sel inducer)
C[C@@H]1CN([C@@H](C)CO)S(=O)(=O)c2ccc(C#CC3CCCC3)cc2O[C@H]1CN(C)C(=O)Cc1ccccc1	none
COc1ccc(CC(=O)N(C)c2ccccc2)cc1S(=O)(=O)N1CCOCC1	none (no result: E-sel inducer)
Cc1cccc(S(=O)(=O)N2CCCCN3[C@@H](CO)[C@@H](c4ccc(-c5cccnc5)cc4)[C@@H]3C2)c1	DENV2 CPE rescue 28.2
COC(=O)C[C@H]1C[C@H]2c3cc(NC(=O)CC4CC4)ccc3O[C@H]2[C@H](CO)O1	none
COc1ccc(NC(=O)N(C)C[C@@H]2Oc3ccc(NC(=O)Nc4ccc(F)cc4)cc3C(=O)N([C@@H](C)CO)C[C@H]2C)cc1	none
COc1ccc(S(=O)(=O)N(C)C[C@H]2Oc3cc(C#CC4CCCCC4)ccc3S(=O)(=O)N([C@H](C)CO)C[C@H]2C)cc1	none
CCOc1ccccc1OCCCC(=O)N1CCN(S(=O)(=O)c2ccc(C)cc2C)CC1	none
COc1cccc2c1C(=O)c1c(O)c3c(c(O)c1C2=O)C[C@@](O)(C(=O)CO)C[C@@H]3OC1CC(N)C(O)C(C)O1 (some centres undefined)	E-sel inducer inconclusive (no result: SIRT5 block)
CCc1ccccc1NCC(=O)Nc1ccccc1C(=O)OC	none (no result: DENV2 CPE rescue, E-sel inducer)
CCCC(O)(c1ccc(OC)cc1)C(CN1CCOCC1)c1ccccc1 (centres undefined)	none (no result: E-sel inducer)
C[C@@H]1CN([C@H](C)CO)C(=O)c2cc(NC(=O)Nc3ccc(C(F)(F)F)cc3)ccc2O[C@@H]1CN(C)Cc1ccncc1	DENV2 CPE rescue 57 (no result: E-sel inducer)
COc1cccc(CN2[C@H](CO)[C@H](c3ccccc3)C23CN(C(=O)C2CCCC2)C3)c1	none (no result: E-sel inducer)
O=C(C1CCCC1)N1CC[C@@H]2[C@H]1c1cc(Br)ccc1N[C@@H]2CO	none
COc1cccc(CN2CC3(C2)CN(C(=O)Nc2ccc(F)cc2)[C@@H](CO)c2c3c3ccc(OC)cc3n2C)c1	none
CC1(OC(=O)CCc2ccccc2)C(=O)C=C2C=C(c3ccc(C#N)cc3)N(Cc3ccco3)C=C2C1=O (centres undefined)	none (no result: SIRT5 block)
CC/C(CC(=O)C(F)(F)F)=N\NC(=O)/C(C#N)=C/N(C)C	SIRT5 block 18
O=C(Nc1ccc(-c2csc(Nc3cccc(C(F)(F)F)c3)n2)cc1)c1ccccc1	none (no result: SIRT5 block)
O=S(=O)(Nc1cccc2[nH]ncc12)c1cccs1	E-sel inducer 32.9
CCC(=O)Nc1ccc2c(c1)C(=O)N(C)[C@@H]1CC[C@H](CC(=O)N[C@@H](C)c3ccccc3)O[C@H]1CO2	DENV2 CPE rescue 62
CN(C)c1ccc(/C=C2/SC(=O)N(CCN=C3NS(=O)(=O)c4ccccc43)C2=O)cc1	SIRT5 block 18 (no result: DENV2 CPE rescue)
C[C@@H]1CN([C@@H](C)CO)C(=O)c2cccc(NC(=O)C3CC3)c2O[C@@H]1CN(C)Cc1ccc(-c2ccccc2)cc1	none
C[C@@H]1CCCCO[C@@H](CN(C)S(C)(=O)=O)[C@@H](C)CN([C@H](C)CO)C(=O)c2cc(NC(=O)CCCN(C)C)ccc2O1	E-sel inducer 49.4
C[C@@H]1CN([C@@H](C)CO)C(=O)c2cccc(NC(=O)c3ccncc3)c2O[C@H]1CN(C)C(=O)Nc1cccc2ccccc12	E-sel inducer 26 (no result: DENV2 CPE rescue, SIRT5 block)
COc1ccccc1NC(=O)C(=O)NCC(c1ccco1)N1CCc2ccccc21 (centres undefined)	none
COc1ccc(CN(C)C[C@@H]2Oc3ccc(NC(=O)C4CCCCC4)cc3C(=O)N([C@H](C)CO)C[C@H]2C)cc1	none
Cc1cc(C)cc(N(CC(=O)NC2CCCCCC2)S(=O)(=O)c2c(C)[nH]c(=O)[nH]c2=O)c1	none
Cc1ccc(NC(=O)COC(=O)CCn2c(C)csc2=O)c([N+](=O)[O-])c1	none
Cc1ccc(S(=O)(=O)Nc2ccc3c(c2)CC(=O)N([C@@H](C)CO)C[C@@H](C)[C@H](CN(C)C(=O)Nc2cccc4ccccc24)O3)cc1	none
COCC#Cc1ccc([C@@H]2[C@H]3CN(Cc4ccccc4F)CCCCN3[C@H]2CO)cc1	DENV2 CPE rescue 47
CCCNC(=O)N1CC2(C1)[C@H](c1ccccc1)[C@H](CO)N2CC1CCOCC1	none

From PubChem BioAssay
